Results taken from ChEMBL document CHEMBL1817648, “Synthesis and in vitro antibacterial activity of a series of novel gatifloxacin derivatives” (Eur J Med Chem, 2011).
Converted amounts (≈) assume the structure as drawn.

Tests used:
[1] = Cytotoxicity against african green monkey Vero cells after 72 hrs by MTT assay; format: cell-based; settings: chlorocebus sabaeus
Summary of the method: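 Vero cells were kept in Minimum Essential Medium with Earle's salts plus 10% fetal bovine serum at 37 °C under 5% CO₂. Cells were seeded at 1 × 10⁴ per well and allowed to recover 24 h. Medium was then replaced with assay medium containing compound or no drug, and cells were exposed for 72 h. CC₅₀ is the 50% cellular cytotoxic concentration.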

[2] = test system: Staphylococcus aureus; assay: Antibacterial activity against Staphylococcus aureus ATCC 25923 after 18 to 24 hrs by NCCLS M100-S11 two fold serial dilution method; format: functional; settings: ATCC25923
[3] = test system: Staphylococcus aureus; assay: Antibacterial activity against methicillin-resistant Staphylococcus aureus 08-1 after 18 to 24 hrs by NCCLS M100-S11 two fold serial dilution method; format: functional
Summary of the method: (§1)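 Two-fold serial dilution in agar medium. MIC read as the lowest concentration giving complete inhibition of bacterial growth after incubation at 35 °C for 18–24 h.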

[4] = test system: Staphylococcus aureus; assay: Antibacterial activity against methicillin-sensitive Staphylococcus aureus 08-1 after 18 to 24 hrs by NCCLS M100-S11 two fold serial dilution method; format: functional
[5] = test system: Staphylococcus epidermidis; assay: Antibacterial activity against methicillin-resistant Staphylococcus epidermidis 09-4 after 18 to 24 hrs by NCCLS M100-S11 two fold serial dilution method; format: functional; summary of the method: as §1
[6] = test system: Staphylococcus epidermidis; assay: Antibacterial activity against methicillin-sensitive Staphylococcus epidermidis 09-3 after 18 to 24 hrs by NCCLS M100-S11 two fold serial dilution method; format: functional; summary of the method: as §1
[7] = test system: Staphylococcus epidermidis; assay: Antibacterial activity against methicillin-sensitive Staphylococcus epidermidis 09-6 after 18 to 24 hrs by NCCLS M100-S11 two fold serial dilution method; format: functional; summary of the method: as §1
[8] = test system: Streptococcus pneumoniae; assay: Antibacterial activity against Streptococcus pneumoniae 08-2 after 18 to 24 hrs by NCCLS M100-S11 two fold serial dilution method; format: functional
[9] = test system: Streptococcus pneumoniae; assay: Antibacterial activity against Streptococcus pneumoniae 08-4 after 18 to 24 hrs by NCCLS M100-S11 two fold serial dilution method; format: functional
[10] = test system: Enterococcus faecium; assay: Antibacterial activity against Enterococcus faecium 08-2 after 18 to 24 hrs by NCCLS M100-S11 two fold serial dilution method; format: functional
[11] = test system: Enterococcus faecium; assay: Antibacterial activity against Enterococcus faecium 08-7 after 18 to 24 hrs by NCCLS M100-S11 two fold serial dilution method; format: functional
[12] = test system: Enterococcus faecalis; assay: Antibacterial activity against Enterococcus faecalis 08-10 after 18 to 24 hrs by NCCLS M100-S11 two fold serial dilution method; format: functional
[13] = test system: Enterococcus faecalis; assay: Antibacterial activity against Enterococcus faecalis 08-12 after 18 to 24 hrs by NCCLS M100-S11 two fold serial dilution method; format: functional
[14] = test system: Escherichia coli; assay: Antibacterial activity against Escherichia coli ATCC 25922 after 18 to 24 hrs by NCCLS M100-S11 two fold serial dilution method; format: functional; settings: ATCC25922
[15] = test system: Escherichia coli; assay: Antibacterial activity against Escherichia coli 08-21 after 18 to 24 hrs by NCCLS M100-S11 two fold serial dilution method; format: functional
[16] = test system: Escherichia coli; assay: Antibacterial activity against Escherichia coli 08-22 after 18 to 24 hrs by NCCLS M100-S11 two fold serial dilution method; format: functional
[17] = test system: Klebsiella pneumoniae; assay: Antibacterial activity against Klebsiella pneumoniae 09-22 after 18 to 24 hrs by NCCLS M100-S11 two fold serial dilution method; format: functional
[18] = test system: Pseudomonas aeruginosa; assay: Antibacterial activity against Pseudomonas aeruginosa ATCC 27853 after 18 to 24 hrs by NCCLS M100-S11 two fold serial dilution method; format: functional
[19] = test system: Pseudomonas aeruginosa; assay: Antibacterial activity against Pseudomonas aeruginosa 09-32 after 18 to 24 hrs by NCCLS M100-S11 two fold serial dilution method; format: functional
[20] = test system: Pseudomonas aeruginosa; assay: Antibacterial activity against Pseudomonas aeruginosa 09-33 after 18 to 24 hrs by NCCLS M100-S11 two fold serial dilution method; format: functional
[21] = test system: Pseudomonas aeruginosa; assay: Antibacterial activity against Pseudomonas aeruginosa 09-34 after 18 to 24 hrs by NCCLS M100-S11 two fold serial dilution method; format: functional
[22] = test system: Klebsiella pneumoniae; assay: Antibacterial activity against Klebsiella pneumoniae 09-23 after 18 to 24 hrs by NCCLS M100-S11 two fold serial dilution method; format: functional

COc1c(N2CCN(CC/C(C)=N/O)C(C)C2)c(F)cc2c(=O)c(C(=O)O)cn(C3CC3)c12 (stereo unspecified)
CC50 at 72 h [1]: 44.2 µg/mL (≈ 96 µM)
MIC [2]: 2 µg/mL (≈ 4.34 µM)
MIC [3]: 32 µg/mL (≈ 69.5 µM)
MIC [4]: 32 µg/mL (≈ 69.5 µM)
MIC [5]: 0.25 µg/mL (≈ 0.543 µM)
MIC [6]: 0.25 µg/mL (≈ 0.543 µM)
MIC [7]: 0.25 µg/mL (≈ 0.543 µM)
MIC [8]: 32 µg/mL (≈ 69.5 µM)
MIC [9]: 4 µg/mL (≈ 8.69 µM)
MIC [10]: 64 µg/mL (≈ 139 µM)
MIC [11]: 64 µg/mL (≈ 139 µM)
MIC [12]: > 128 µg/mL
MIC [13]: > 128 µg/mL
MIC [14]: 16 µg/mL (≈ 34.7 µM)
MIC [15]: 64 µg/mL (≈ 139 µM)
MIC [16]: 64 µg/mL (≈ 139 µM)
MIC [17]: 64 µg/mL (≈ 139 µM)
MIC [18]: 8 µg/mL (≈ 17.4 µM)
MIC [19]: 4 µg/mL (≈ 8.69 µM)
MIC [20]: > 128 µg/mL
MIC [21]: 8 µg/mL (≈ 17.4 µM)
MIC [22]: 8 µg/mL (≈ 17.4 µM)

COc1c(N2CCN(CCC#N)C(C)C2)c(F)cc2c(=O)c(C(=O)O)cn(C3CC3)c12 (stereo unspecified)
CC50 at 72 h [1]: 500 µg/mL (≈ 1170 µM)
MIC [2]: 2 µg/mL (≈ 4.67 µM)
MIC [3]: 4 µg/mL (≈ 9.34 µM)
MIC [4]: 4 µg/mL (≈ 9.34 µM)
MIC [5]: 2 µg/mL (≈ 4.67 µM)
MIC [6]: 0.25 µg/mL (≈ 0.583 µM)
MIC [7]: 2 µg/mL (≈ 4.67 µM)
MIC [8]: 32 µg/mL (≈ 74.7 µM)
MIC [9]: 4 µg/mL (≈ 9.34 µM)
MIC [10]: 32 µg/mL (≈ 74.7 µM)
MIC [11]: 32 µg/mL (≈ 74.7 µM)
MIC [12]: 64 µg/mL (≈ 149 µM)
MIC [13]: 32 µg/mL (≈ 74.7 µM)
MIC [14]: 16 µg/mL (≈ 37.3 µM)
MIC [15]: 32 µg/mL (≈ 74.7 µM)
MIC [16]: 64 µg/mL (≈ 149 µM)
MIC [17]: 32 µg/mL (≈ 74.7 µM)
MIC [18]: 8 µg/mL (≈ 18.7 µM)
MIC [19]: 4 µg/mL (≈ 9.34 µM)
MIC [20]: 128 µg/mL (≈ 299 µM)
MIC [21]: 16 µg/mL (≈ 37.3 µM)
MIC [22]: 32 µg/mL (≈ 74.7 µM)

CCO/N=C(\C)CN1CCN(c2c(F)cc3c(=O)c(C(=O)O)cn(C4CC4)c3c2OC)CC1C (stereo unspecified)
CC50 at 72 h [1]: 31.2 µg/mL (≈ 65.9 µM)
MIC [2]: 0.125 µg/mL (≈ 0.263 µM)
MIC [3]: 0.25 µg/mL (≈ 0.527 µM)
MIC [4]: 0.25 µg/mL (≈ 0.527 µM)
MIC [5]: 0.25 µg/mL (≈ 0.527 µM)
MIC [6]: 0.25 µg/mL (≈ 0.527 µM)
MIC [7]: 0.25 µg/mL (≈ 0.527 µM)
MIC [8]: > 128 µg/mL
MIC [9]: 2 µg/mL (≈ 4.21 µM)
MIC [10]: > 128 µg/mL
MIC [11]: > 128 µg/mL
MIC [12]: > 128 µg/mL
MIC [13]: > 128 µg/mL
MIC [14]: 128 µg/mL (≈ 270 µM)
MIC [15]: > 128 µg/mL
MIC [16]: > 128 µg/mL
MIC [17]: > 128 µg/mL
MIC [18]: > 128 µg/mL
MIC [19]: > 128 µg/mL
MIC [20]: > 128 µg/mL
MIC [21]: > 128 µg/mL
MIC [22]: > 128 µg/mL
